Experimental data collected from several papers.
Each line is one published result; the experiments were not run side by side.
Read-out: cell growth or viability

N.N.[Cl][Pt][Cl] — IC50 (MGC-803; MTT; 24 h): 29500 nM
Cc1cc(N(CCO)CCO)ccc1C=O — IC50 (A498): > 10 µg/mL
C[C@H]1CN(c2ccncc2NC(=O)c2ccc(F)c(-c3c(F)cccc3F)n2)C[C@@H](N)[C@@H]1O — GI50 (MM1.S; thymidine uptake; 72 h): 22 nM
N.N.[Cl][Pt][Cl] — IC50 (SW480; MTT; 48 h): 13400 nM
Cc1cccc(-n2ncc(Cl)c(Cl)c2=O)c1 — IC50 (NCI-H2030; resazurin; 96 h): 270 nM
CC1=C(O)C(=O)C=C2C1=CC=C1[C@@]2(C)CC[C@@]2(C)[C@@H]3C[C@](C)(C(=O)OCCCn4cc(C=O)c5ccccc54)CC[C@]3(C)CC[C@]12C — IC50 (MGC-803; MTT; 48 h): 340 nM
Cc1cc(N(CCOS(C)(=O)=O)CCOS(C)(=O)=O)ccc1C=O — IC50 (A498): 0.0463 µg/mL
CC1=C(O)C(=O)C=C2C1=CC=C1[C@@]2(C)CC[C@@]2(C)[C@@H]3C[C@](C)(C(=O)O)CC[C@]3(C)CC[C@]12C — IC50 (MGC-803; MTT; 48 h): 350 nM
COc1ccc2c(c1)[nH]c1c(C)nccc12 — IC50 (PC-12; MTT; 48 h): 18000 nM
